From ChEMBL document CHEMBL2034936, “Discovery and extensive in vitro evaluations of NK-HDAC-1: a chiral histone deacetylase inhibitor as a promising lead” (J Med Chem, 2012)
In brackets after ≈: the same amount, converted by molar mass. Activity calls are given as the source filed them. The rule behind the calls is not given here.

Experiments:
[1] = Half life in mouse liver microsomes; assay type: ADME, Microsome
M14 = test: cells; assay type: functional; settings: Homo sapiens, M14, 72 h
[2] = Apparent permeability from basolateral to apical side in human Caco2 cells at 10 uM; assay type: ADME, cell-based; settings: Caco-2
How it was run: (§1)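 Caco-2 monolayers, test compound at 10 μM. Apparent permeability measured in both directions, apical to basolateral and basolateral to apical. Efflux ratio = P_app B to A / P_app A to B. Run by a contract lab following published methods. Mean of three independent triplicate experiments.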

SK-OV-3 = test: cells; assay type: functional; settings: Homo sapiens, SK-OV-3, 72 h
CCRF-CEM = test: Growth inhibition of human CCRF-CEM cells after 72 hrs by MTS assay; assay type: functional
MOLT-4 = test: Growth inhibition of human MOLT4 cells after 72 hrs by MTS assay; assay type: functional; settings: MOLT-4, 72 h
OVCAR-4 = test: cells; assay type: functional; settings: Homo sapiens, OVCAR-4, 72 h
IGROV-1 = test: cells; assay type: functional; settings: Homo sapiens, IGROV-1, 72 h
A549 = test: cells; assay type: functional; settings: Homo sapiens, A549, 72 h
UACC-257 = test: cells; assay type: functional; settings: Homo sapiens, UACC-257, 72 h
[3] = biological target: T1, Histone deacetylase (Homo sapiens) (UniProt Q13547+O15379+Q9UBN7+Q92769+Q9UQL6+Q8WUI4+Q9BY41+Q96DB2+P56524+Q9UKV0+Q969S8); test: Inhibition of HDAC in human MDA-MB-231 cells assessed as stimulation of histone H3 acetylation at 0.1 uM incubated for 24 hrs by Western blot; assay type: cell-based
How it was run: (§2)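 MDA-MB-231 cells in 35-mm dishes, dosed 24 h at graded concentrations, then trypsinized and PBS-washed. Lysed in RIPA (50 mM Tris-HCl pH 7.5, protease and phosphatase inhibitors) for 30 min at 4 °C, then cleared at 12,000g. Lysate, 60 μg protein by BCA, run on SDS-PAGE and PVDF. Blotted with anti-acetyl-histone H3 and HRP anti-rabbit, read by ECL.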

COLO 205 = test: Growth inhibition of human COLO205 cells after 72 hrs by MTS assay; assay type: functional; settings: COLO 205, 72 h
OVCAR-3 = test: cells; assay type: functional; settings: Homo sapiens, OVCAR-3, 72 h
NCI-H226 = test: cells; assay type: functional; settings: Homo sapiens, NCI-H226, 72 h
[4] = Half life in mouse plasma; assay type: ADME, cell-free
DU-145 = test: cells; assay type: functional; settings: Homo sapiens, DU-145, 72 h
Histone deacetylase = test: Inhibition of HDAC in human HeLa cell nuclear extracts using Ac-Arg-Gly-Lys(Ac)-AMC substrate by fluorimetry; assay type: protein assay
SNB-19 = test: cells; assay type: functional; settings: Homo sapiens, SNB-19, 72 h
SF-295 = test: cells; assay type: functional; settings: Homo sapiens, SF-295, 72 h
NCI-H23 = test: cells; assay type: functional; settings: Homo sapiens, NCI-H23, 72 h
[5] = biological target: T1, Histone deacetylase (Homo sapiens); test: Inhibition of HDAC in human MDA-MB-231 cells assessed as stimulation of histone H3 acetylation at 5 uM incubated for 24 hrs by Western blot; assay type: cell-based; how it was run: as §2
in vitro = settings: human, MCF10A cells
cells = assay type: functional; settings: Homo sapiens, NCI/ADR-RES, 72 h
[6] = Solubility in pH 7.4 PBS buffer; assay type: physicochemical
Malme-3M = test: cells; assay type: functional; settings: Homo sapiens, 72 h
UO-31 = test: cells; assay type: functional; settings: Homo sapiens, UO-31, 72 h
[7] = Apparent permeability from apical to basolateral side in human Caco2 cells at 10 uM; assay type: ADME, cell-based; settings: Caco-2; how it was run: as §1
EKVX = test: cells; assay type: functional; settings: Homo sapiens, 72 h
[8] = Half life in artificial gastric fluid; assay type: physicochemical
SK-MEL-5 = test: cells; assay type: functional; settings: Homo sapiens, SK-MEL-5, 72 h
OVCAR-5 = test: Growth inhibition of human OVCAR5 cells after 72 hrs by MTS assay; assay type: functional; settings: OVCAR-5, 72 h
[9] = biological target: T1, Histone deacetylase (Homo sapiens); test: Inhibition of HDAC in human MDA-MB-231 cells assessed as stimulation of histone H3 acetylation at 0.5 uM by Western blot; assay type: cell-based; settings: TDE = time-dependent effect
How it was run: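 Time course in MDA-MB-231 cells at 0.5 μM, sampled from 3 h up to 24 h. Lysed in RIPA (pH 7.5, protease and phosphatase inhibitors) at 4 °C, then 60 μg protein run on SDS-PAGE. Western blot with anti-acetyl-histone H3 and ECL detection.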

MDA-MB-468 = test: cells; assay type: functional; settings: Homo sapiens, MDA-MB-468, 72 h
SK-MEL-28 = test: cells; assay type: functional; settings: Homo sapiens, SK-MEL-28, 72 h
SR = test: Growth inhibition of human SR cells after 72 hrs by MTS assay; assay type: functional
OVCAR-8 = test: cells; assay type: functional; settings: Homo sapiens, OVCAR-8, 72 h
SF-539 = test: cells; assay type: functional; settings: Homo sapiens, SF-539, 72 h
[10] = Efflux ratio, ratio of apparent permeability from basolateral to apical side over apparent permeability from apical to basolateral side in human Caco2 cells at 10 uM; assay type: ADME, cell-based; settings: Caco-2; how it was run: as §1
SK-MEL-2 = test: cells; assay type: functional; settings: Homo sapiens, SK-MEL-2, 72 h
SNB-75 = test: Growth inhibition of human SNB75 cells after 72 hrs by MTS assay; assay type: functional; settings: SNB-75, 72 h
MCF7 = test: cells; assay type: functional; settings: Homo sapiens, MCF7, 48 h
KM12 = test: cells; assay type: functional; settings: Homo sapiens, KM12, 72 h
UACC-62 = test: Growth inhibition of human UACC62 cells after 72 hrs by MTS assay; assay type: functional; settings: UACC-62, 72 h
HOP-92 = test: cells; assay type: functional; settings: Homo sapiens, HOP-92, 72 h
HT-29 = test: Growth inhibition of human HT-29 cells after 72 hrs by MTS assay; assay type: functional; settings: HT-29, 72 h

CC(C)[C@@H](c1nc2ccccc2o1)n1cc(/C=C/C(=O)NO)nn1
half-life [1]: 3.25 h
GI50 (M14): 180 nM
Papp B→A at 10 µM [2]: 7.61 ×10⁻⁶ cm/s
GI50 (SK-OV-3): 140 nM
GI50 (CCRF-CEM): 110 nM
GI50 (MOLT-4): 72 nM
GI50 (OVCAR-4): 700 nM
GI50 (IGROV-1): 56 nM
GI50 (A549): 160 nM
GI50 (UACC-257): 88 nM
inhibition [3]: Active
GI50 (COLO 205): 140 nM
GI50 (OVCAR-3): 220 nM
GI50 (NCI-H226): 540 nM
half-life [4]: 32 h
GI50 (DU-145): 160 nM
IC50 (Histone deacetylase): 7 nM
GI50 (SNB-19): 430 nM
GI50 (SF-295): 120 nM
GI50 (NCI-H23): 140 nM
histone H3 acetylation activity (active/not active) [5]: Active
GI50 at 48 h (in vitro): 1600 nM
GI50 (cells): 27 nM
solubility [6]: 20 µg/mL (≈ 61.1 µM)
GI50 (Malme-3M): 16 nM
GI50 (UO-31): 60 nM
Papp A→B at 10 µM [7]: 6.61 ×10⁻⁶ cm/s
GI50 (EKVX): 240 nM
half-life [8]: 9.4 h
GI50 (SK-MEL-5): 100 nM
GI50 (OVCAR-5): 140 nM
inhibition [9]: tde
GI50 (MDA-MB-468): 150 nM
GI50 (SK-MEL-28): 220 nM
GI50 (SR): 90 nM
GI50 (OVCAR-8): 84 nM
GI50 (SF-539): 240 nM
efflux ratio at 10 µM [10]: 1.15
GI50 (SK-MEL-2): 87 nM
GI50 (SNB-75): 250 nM
GI50 (MCF7): 180 nM
GI50 (KM12): 230 nM
GI50 (UACC-62): 140 nM
GI50 (HOP-92): 10 nM
GI50 (HT-29): 79 nM
